{"data": "Measurements gathered from unrelated publications", "target": "Serine/threonine-protein kinase TAO1 (TAOK1, Homo sapiens, UniProt Q7L7X3)", "One construct used (Q7L7X3 1-1001)": "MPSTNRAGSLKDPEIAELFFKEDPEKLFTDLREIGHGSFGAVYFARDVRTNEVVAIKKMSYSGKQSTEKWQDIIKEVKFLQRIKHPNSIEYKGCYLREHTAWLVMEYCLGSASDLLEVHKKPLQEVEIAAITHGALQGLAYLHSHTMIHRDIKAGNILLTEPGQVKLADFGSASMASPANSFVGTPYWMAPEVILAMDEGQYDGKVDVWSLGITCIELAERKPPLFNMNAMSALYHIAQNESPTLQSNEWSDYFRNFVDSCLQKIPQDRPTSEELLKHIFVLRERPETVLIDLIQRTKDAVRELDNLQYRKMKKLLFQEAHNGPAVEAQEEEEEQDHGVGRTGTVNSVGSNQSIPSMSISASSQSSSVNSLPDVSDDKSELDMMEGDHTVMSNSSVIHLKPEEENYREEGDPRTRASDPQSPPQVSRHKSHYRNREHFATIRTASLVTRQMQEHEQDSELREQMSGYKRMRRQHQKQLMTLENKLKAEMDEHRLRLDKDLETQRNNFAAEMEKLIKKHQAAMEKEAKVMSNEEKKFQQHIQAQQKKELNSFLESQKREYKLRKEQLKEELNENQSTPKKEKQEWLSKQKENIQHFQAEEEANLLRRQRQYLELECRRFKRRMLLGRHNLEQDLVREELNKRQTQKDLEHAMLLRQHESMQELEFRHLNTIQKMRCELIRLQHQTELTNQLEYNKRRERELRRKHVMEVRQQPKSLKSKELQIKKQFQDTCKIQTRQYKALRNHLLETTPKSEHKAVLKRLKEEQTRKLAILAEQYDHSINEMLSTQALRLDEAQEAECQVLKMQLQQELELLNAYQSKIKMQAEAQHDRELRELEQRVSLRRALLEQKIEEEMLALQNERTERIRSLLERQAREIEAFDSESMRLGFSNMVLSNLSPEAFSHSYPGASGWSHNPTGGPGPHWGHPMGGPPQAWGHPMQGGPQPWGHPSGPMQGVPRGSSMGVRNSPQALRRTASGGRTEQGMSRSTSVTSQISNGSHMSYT"}
{"Compound": "C[C@@H](c1ccc(-n2cnc3c(N)ncnc32)cc1)N1CCc2nn(C)c(Cc3ccccc3)c2C1=O", "effect on": "binding", "method": "competition with immobilised ligand", "concentration": "0.1 µM", "remaining binding [%]": 90}
{"Compound": "CNC(=O)c1ccccc1Nc1cc(Nc2ccc(N3CCOCC3)cc2OC)ncc1C(F)(F)F", "effect on": "binding", "method": "competition with immobilised ligand", "concentration": "1 µM", "remaining binding [%]": "< 10"}
{"Compound": "O=C(Nc1c[nH]nc1C(=O)NC1CCNCC1)c1cc(F)cc(F)c1", "effect on": "binding", "method": "competition with immobilised ligand", "concentration": "1 µM", "remaining binding [%]": 80}
{"Compound": "C[C@H]1CCN(c2nccc(-c3cnn4ncccc34)n2)C1", "effect on": "binding", "concentration": "1 µM", "remaining binding [%]": 78}
{"Compound": "CCN1CCN(Cc2ccc(C(=O)Nc3ccc(C)c(Oc4ccc5c(c4)CC(=O)N5)c3)cc2C(F)(F)F)CC1", "effect on": "binding", "method": "competition with immobilised ligand", "concentration": "1 µM", "remaining binding [%]": 100}
{"Compound": "Cc1cnn2ncc(-c3ccnc(N(C)C)n3)c2c1", "effect on": "binding", "concentration": "1 µM", "remaining binding [%]": 92}
{"Compound": "COc1cnc(Nc2cccc(S(N)(=O)=O)c2)nc1N1CCN(c2ccccc2)C(=O)C1", "effect on": "binding", "method": "competition with immobilised ligand", "concentration": "1 µM", "remaining binding [%]": 86}
{"Compound": "Cc1cnc(Nc2ccc(C(=O)N3CCC(N4CCCC4)CC3)cc2)nc1-c1cc2ccccc2s1", "effect on": "binding", "method": "competition with immobilised ligand", "concentration": "1 µM", "remaining binding [%]": 64}
{"Compound": "N[C@H]1CCN(c2nccc(-c3cnn4ncccc34)n2)C1", "effect on": "binding", "concentration": "1 µM", "remaining binding [%]": 87}
{"Compound": "CN([C@@H]1CCc2c(CC(=O)O)c3ccccc3n2C1)S(=O)(=O)c1ccc(F)cc1", "effect on": "cell-free assay", "method": "competition with immobilised ligand", "concentration": "1 µM", "remaining binding [%]": 93}
{"Compound": "O=C(c1ccc(Nc2ncc(Cl)c(-c3ccc(Cl)s3)n2)cc1)N1CCC(N2CCCC2)CC1", "effect on": "binding", "method": "competition with immobilised ligand", "concentration": "1 µM", "remaining binding [%]": 47}
{"Compound": "COCCOc1nc(-c2ccc(Cl)nc2)nc2c1CN(C(=O)c1ncn3ccccc13)CC2", "effect on": "cell-free assay", "method": "competition with immobilised ligand", "concentration": "0.1 µM", "remaining binding [%]": 100}
{"Compound": "COc1ccnn2ncc(-c3ccnc(N(C)C)n3)c12", "effect on": "binding", "concentration": "1 µM", "remaining binding [%]": 81}
{"Compound": "CC(=O)Nc1c(C(C)=O)c(=O)n(C)c2nc(-c3ccc(Cl)cc3Cl)c(-c3ccc(Cl)cc3)cc12", "effect on": "cell-free assay", "method": "competition with immobilised ligand", "concentration": "1 µM", "remaining binding [%]": 89}
{"Compound": "CN(C)c1ncc(F)c(-c2cnn3ncccc23)n1", "effect on": "binding", "concentration": "1 µM", "remaining binding [%]": 73}
{"Compound": "COc1cccc(CNC(=O)c2nc3scc(COCc4ccc(C(=O)O)cc4)c3c(=O)[nH]2)c1", "effect on": "cell-free assay", "method": "competition with immobilised ligand", "concentration": "1 µM", "remaining binding [%]": 69.5}
{"Compound": "O=C(c1ccc(Nc2nccc(-c3cc4ccccc4s3)n2)cc1)N1CCC(N2CCCC2)CC1", "effect on": "binding", "method": "competition with immobilised ligand", "concentration": "1 µM", "remaining binding [%]": 82}
{"Compound": "CC1=C(C#N)[C@@H](c2ccc3[nH]nc(C)c3c2)C(C#N)=C(c2ccc(Cl)cc2)N1", "effect on": "cell-free assay", "method": "competition with immobilised ligand", "concentration": "1 µM", "remaining binding [%]": 100}
{"Compound": "c1cncc(-c2cccc(Nc3nccc(NC4CCCCC4)n3)c2)c1", "effect on": "binding", "method": "competition with immobilised ligand", "concentration": "10 µM", "remaining binding [%]": 97}
{"Compound": "CCC(=N\\O)/C(C)=C/c1ccc(F)cc1", "effect on": "cell-free assay", "method": "competition with immobilised ligand", "concentration": "1 µM", "remaining binding [%]": 100}
{"Compound": "CN(CCCC(F)(F)F)c1nccc(-c2cnn3ncccc23)n1", "effect on": "binding", "concentration": "1 µM", "remaining binding [%]": 100}
{"Compound": "O=C1CCc2cc(Nc3cc(OC4CCOCC4)c([N+](=O)[O-])cc3Cl)ccc2N1", "effect on": "cell-free assay", "method": "competition with immobilised ligand", "concentration": "1 µM", "remaining binding [%]": 81}
{"Compound": "CC1CCCN1c1nccc(-c2cnn3ncccc23)n1 (centres unmarked)", "effect on": "binding", "concentration": "1 µM", "remaining binding [%]": 100}
